Assay results from ChEMBL document CHEMBL4715919 (Bioorg Med Chem, 2021).

Key:
[1] = biological target: T1, Sodium/glucose cotransporter 2 (Homo sapiens, UniProt P31639); test: Inhibition of human SGLT2 expressed in COS7 cells assessed as reduction in [14C]-AMG uptake; type: cell-based
T1 sequence (P31639 whole entry): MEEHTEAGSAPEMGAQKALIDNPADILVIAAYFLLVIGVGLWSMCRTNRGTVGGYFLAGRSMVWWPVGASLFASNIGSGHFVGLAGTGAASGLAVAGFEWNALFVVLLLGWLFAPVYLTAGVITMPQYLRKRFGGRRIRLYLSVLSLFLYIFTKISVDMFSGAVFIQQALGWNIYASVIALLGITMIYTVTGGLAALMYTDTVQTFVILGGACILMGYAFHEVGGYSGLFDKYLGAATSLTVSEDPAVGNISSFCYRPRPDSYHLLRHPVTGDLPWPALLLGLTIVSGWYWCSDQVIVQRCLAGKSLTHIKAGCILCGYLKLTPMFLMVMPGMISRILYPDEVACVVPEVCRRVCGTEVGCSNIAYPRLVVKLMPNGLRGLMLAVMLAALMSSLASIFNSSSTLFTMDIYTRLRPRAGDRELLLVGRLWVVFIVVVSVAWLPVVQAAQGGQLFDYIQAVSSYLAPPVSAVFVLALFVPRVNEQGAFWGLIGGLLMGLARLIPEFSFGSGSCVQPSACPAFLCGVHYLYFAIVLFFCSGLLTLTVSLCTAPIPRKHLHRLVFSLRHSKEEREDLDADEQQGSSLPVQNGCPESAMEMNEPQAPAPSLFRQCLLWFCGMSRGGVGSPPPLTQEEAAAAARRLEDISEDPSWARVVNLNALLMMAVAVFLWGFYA
Procedure, shortened: (§1)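 Human SGLT2 expression plasmid transfected into COS-7 cells. Uptake of [¹⁴C]-α-methyl-D-glucopyranoside (AMG) measured with 0.3 mM AMG in uptake buffer. […] Mean ± SEM of at least three independent experiments.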

[2] = Intrinsic clearance in rat intestinal S9 fraction at 10 uM up to 60 min in presence of NADPH by LC-MS/MS analysis
[3] = Intrinsic clearance in human liver microsomes at 30 uM up to 60 mins by LC-MS/MS analysis; type: ADME, Microsome; details: read-out: CLH
Procedure, shortened: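 Compound at 30 μM incubated at 37 °C with human liver microsomes (1 mg/mL protein) in 100 mmol/L phosphate pH 7.4 with 10 mM MgCl₂ and 1 mg/mL NADPH. Sampled at 0, 15, 30 and 60 min, quenched with ice-cold acetonitrile, centrifuged. Parent measured by LC-MS/MS. t1/2 and CLint derived from remaining compound.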

[4] = Apparent permeability of compound in human Caco-2 cells by LC-MS/MS analysis; type: ADME, cell-based
Procedure, shortened: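 Caco-2 cells seeded at 1.0 × 10⁵ cells/well on polycarbonate inserts (0.3 cm², 1 μm pores). After 60 min at 37 °C in 5% CO₂, buffer sampled from the opposite side. Compound measured by LC-MS/MS. Papp in 10^-6 cm/s.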

[5] = AUC(0 to t) in rat at 3 mg/kg, po up to 360 mins by LC-MS/MS analysis; type: ADME, organism-based; parameters: route oral, dose 3 mg/kg, time <=360; details: in vivo
Procedure, shortened: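 Rats dosed once orally at 3 mg/kg (5 mL/kg) as a suspension in 0.5 w/v% methyl cellulose 400. Jugular vein blood drawn at 5, 10, 15, 30, 60, 120, 240 and 360 min. Plasma levels measured by LC-MS/MS. AUC taken to the last observation point. Mean ± SD.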

[6] = Oral bioavailability in rat assessed as ratio of AUC at 3 mg/kg up to 360 mins by LC-MS/MS analysis; type: ADME, organism-based; details: in vivo
Procedure, shortened: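 Rat oral dosing at 3 mg/kg in 0.5% methyl cellulose, with iv dosing at 1 mg/kg in 20% DMA/80% saline. Jugular blood sampled from 5 to 360 min, plasma quantified by LC-MS/MS. F is the ratio of oral AUC to iv AUC. For the ester prodrug, AUC of the parent glucoside after prodrug dosing is compared with iv parent.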

[7] = biological target: T1, Sodium/glucose cotransporter 2; test: Inhibition of human SGLT2 expressed in COS7 cells; type: cell-based; procedure, shortened: as §1

Row | IC50 [1] [µM] | further results | SMILES
1 | 0.0122 | – | Cc1ccc(Cc2c(O[C@@H]3O[C@H](CO)[C@@H](O)[C@H](O)[C@H]3O)n[nH]c2C)cc1
2 | 0.0088 | – | CCCc1ccc(Cc2c(O[C@@H]3O[C@H](CO)[C@@H](O)[C@H](O)[C@H]3O)n[nH]c2C)cc1
3 | 0.0049 | microsomal CLint at 10 µM [2]: 3.2 µL/min/mg | CSc1ccc(Cc2c(O[C@@H]3O[C@H](CO)[C@@H](O)[C@H](O)[C@H]3O)n[nH]c2C)cc1
4 | 0.0154 | – | CCCOc1ccc(Cc2c(O[C@@H]3O[C@H](CO)[C@@H](O)[C@H](O)[C@H]3O)n[nH]c2C)cc1
5 | 0.0108 | – | CCOc1ccc(Cc2c(O[C@@H]3O[C@H](CO)[C@@H](O)[C@H](O)[C@H]3O)n[nH]c2C)cc1
6 | 0.0123 | – | COc1ccc(Cc2c(O[C@@H]3O[C@H](CO)[C@@H](O)[C@H](O)[C@H]3O)n[nH]c2C)cc1
7 | 0.0039 | – | CCc1ccc(Cc2c(O[C@@H]3O[C@H](CO)[C@@H](O)[C@H](O)[C@H]3O)n[nH]c2C)cc1
8 | 0.01 | microsomal CLint at 30 µM [3]: 1.44 µL/min/mg; Papp [4]: 1.02 ×10⁻⁶ cm/s; AUC(0-t) at 6 h [5]: 6.42 ng·h/mL; bioavailability [6]: 0.43%; microsomal CLint at 10 µM [2]: 4.1 µL/min/mg | Cc1[nH]nc(O[C@@H]2O[C@H](CO)[C@@H](O)[C@H](O)[C@H]2O)c1Cc1ccc(OC(C)C)cc1
9 | 0.0162 | – | Cc1[nH]nc(O[C@@H]2O[C@H](CO)[C@@H](O)[C@H](O)[C@H]2O)c1Cc1ccc(C(C)C)cc1
10 | 0.0512 | microsomal CLint at 10 µM [2]: 4.8 µL/min/mg | CCc1[nH]nc(O[C@@H]2O[C@H](CO)[C@@H](O)[C@H](O)[C@H]2O)c1Cc1ccc(SC)cc1
11 | 0.0163 | microsomal CLint at 10 µM [2]: 73.2 µL/min/mg | CSc1ccc(Cc2c(O[C@@H]3O[C@H](CO)[C@@H](O)[C@H](O)[C@H]3O)n[nH]c2C(F)(F)F)cc1
12 | 0.914 | – | Cc1ccccc1Cc1c(O[C@@H]2O[C@H](CO)[C@@H](O)[C@H](O)[C@H]2O)n[nH]c1C
13 | 0.757 | – | Cc1cccc(Cc2c(O[C@@H]3O[C@H](CO)[C@@H](O)[C@H](O)[C@H]3O)n[nH]c2C)c1
14 | > 1 | – | Cc1nn(C)c(O[C@@H]2O[C@H](CO)[C@@H](O)[C@H](O)[C@H]2O)c1Cc1ccc(OC(C)C)cc1
15 | 0.086 | – | OC[C@H]1O[C@@H](Oc2n[nH]c3cccc(CCc4ccccc4)c23)[C@H](O)[C@@H](O)[C@@H]1O
16 | 0.11 | microsomal CLint at 30 µM [3]: 3.73 µL/min/mg | Cc1c(Cc2ccc(OC(C)C)cc2)c(O[C@@H]2O[C@H](CO)[C@@H](O)[C@H](O)[C@H]2O)nn1C
17 | 0.0434 | microsomal CLint at 30 µM [3]: 4.15 µL/min/mg | CCn1nc(O[C@@H]2O[C@H](CO)[C@@H](O)[C@H](O)[C@H]2O)c(Cc2ccc(OC(C)C)cc2)c1C
18 | 0.0661 | microsomal CLint at 30 µM [3]: 6.75 µL/min/mg | CCCn1nc(O[C@@H]2O[C@H](CO)[C@@H](O)[C@H](O)[C@H]2O)c(Cc2ccc(OC(C)C)cc2)c1C
19 | 5.29 | – | Cc1[nH]nc(O[C@@H]2O[C@H](CO)[C@@H](O)[C@H](O)[C@H]2O)c1CCc1ccccc1
20 | 3.95 | – | Cc1[nH]nc(O[C@@H]2O[C@H](CO)[C@@H](O)[C@H](O)[C@H]2O)c1CCCc1ccccc1
21 | 0.181 | – | Cc1[nH]nc(O[C@@H]2O[C@H](CO)[C@@H](O)[C@H](O)[C@H]2O)c1Cc1ccccc1
22 | 0.154 | microsomal CLint at 10 µM [2]: 4.6 µL/min/mg | CSc1ccc(Cc2c(O[C@@H]3O[C@H](CO)[C@@H](O)[C@H](O)[C@H]3O)n[nH]c2C(C)C)cc1
23 | – | IC50 [7]: > 1000 µM | CSc1ccc(Cc2c(C(F)(F)F)n[nH]c2O)cc1
24 | 2.53 | Papp [4]: 4.29 ×10⁻⁶ cm/s; bioavailability [6]: 5.79%; microsomal CLint at 10 µM [2]: 3.4 µL/min/mg | CCOC(=O)OC[C@H]1O[C@@H](Oc2nn(C(C)C)c(C)c2Cc2ccc(OC(C)C)cc2)[C@H](O)[C@@H](O)[C@@H]1O [REMOGLIFLOZIN ETABONATE]
25 | 0.0184 | microsomal CLint at 30 µM [3]: 0.85 µL/min/mg; Papp [4]: 3.16 ×10⁻⁶ cm/s; AUC(0-t) at 6 h [5]: 27.9 ng·h/mL; bioavailability [6]: 3.23%; microsomal CLint at 10 µM [2]: 3.9 µL/min/mg | Cc1c(Cc2ccc(OC(C)C)cc2)c(O[C@@H]2O[C@H](CO)[C@@H](O)[C@H](O)[C@H]2O)nn1C(C)C [REMOGLIFLOZIN]
